Data published in ChEMBL document CHEMBL2146383, “Identification of an Orally Bioavailable, Potent, and Selective Inhibitor of GlyT1” (ACS Med Chem Lett, 2010).
Blank lines part the entries; values can stand above or below the molecule they belong to. Calls of active or inactive are those of the source.

Columns and labels:
[1] = Metabolic stability in rat liver microsomes assessed as compound turnover at 1 uM after 15 mins; assay type: ADME, Microsome; conditions: read-out: Drug metabolism
Summary of the method: (§1)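 Test compound at 1 μM incubated with human or rat liver microsomes (0.5 mg/mL protein) at 37 °C for 15 min; turnover measured.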

[2] = Metabolic stability in human liver microsomes assessed as compound turnover at 1 uM after 15 mins; assay type: ADME, Microsome; conditions: read-out: Drug metabolism; summary of the method: as §1
[3] = target: T1, Sodium- and chloride-dependent glycine transporter 1 (Homo sapiens, UniProt P48067); experiment: Inhibition of human GlyT1a after 15 mins
T1 sequence (P48067 whole entry): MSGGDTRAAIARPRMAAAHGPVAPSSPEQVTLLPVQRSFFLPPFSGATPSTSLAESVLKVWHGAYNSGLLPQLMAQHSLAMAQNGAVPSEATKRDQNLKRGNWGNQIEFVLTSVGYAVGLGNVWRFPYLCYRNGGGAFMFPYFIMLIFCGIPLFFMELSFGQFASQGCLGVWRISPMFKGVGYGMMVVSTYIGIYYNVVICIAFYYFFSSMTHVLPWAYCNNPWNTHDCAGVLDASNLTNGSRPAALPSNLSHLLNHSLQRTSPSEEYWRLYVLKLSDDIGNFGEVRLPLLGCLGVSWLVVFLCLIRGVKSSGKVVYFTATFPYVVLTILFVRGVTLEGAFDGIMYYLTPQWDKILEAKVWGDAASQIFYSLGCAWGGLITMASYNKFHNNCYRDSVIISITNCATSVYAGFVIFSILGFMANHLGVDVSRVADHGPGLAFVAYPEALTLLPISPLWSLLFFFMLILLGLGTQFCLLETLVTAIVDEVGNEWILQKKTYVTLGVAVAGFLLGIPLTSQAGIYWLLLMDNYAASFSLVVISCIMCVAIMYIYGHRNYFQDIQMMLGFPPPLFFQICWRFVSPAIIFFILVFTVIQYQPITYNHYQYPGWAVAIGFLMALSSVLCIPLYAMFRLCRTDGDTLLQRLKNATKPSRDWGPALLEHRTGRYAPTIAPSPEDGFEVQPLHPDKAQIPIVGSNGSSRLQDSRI
Summary of the method: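 Human GlyT1, hGlyT1a isoform; IC50 taken as the average of at least two measurements.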

Cytochrome P450 2C9 = Cytochrome P450 2C9 (Homo sapiens, UniProt P11712); experiment: Inhibition of CYP2C9; assay type: ADME
Liver = experiment: Covalent binding affinity at liver protein in rat at 20 mg/kg, po after 6 hrs; assay type: ADME, organism-based; design: dose 20 mg/kg, route oral; conditions: in vivo
Summary of the method: (§2)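 Rats dosed orally at 20 mg/kg; liver and plasma proteins sampled 6 h postdose; covalently bound drug-derived material expressed as pmol equiv/mg protein.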

Plasma [4] = experiment: Covalent binding affinity in rat plasma at 20 mg/kg, po after 6 hrs; assay type: ADME, organism-based; design: dose 20 mg/kg, route oral; conditions: in vivo; summary of the method: as §2
[5] = Cmax in rat at 1 mg/kg, po and 1 mg/kg, iv; assay type: ADME, organism-based; conditions: in vivo
Summary of the method: (§3)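 Rat PK: 1.0 mg/kg iv and po, oral arm as 0.5% methocel suspension; plasma Cl, Vd(ss), T1/2, F, Cmax (μM) and Tmax determined.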

[6] = Volume of distribution at steady state in rat at 1 mg/kg, po and 1 mg/kg, iv; assay type: ADME, organism-based; conditions: in vivo, read-out: Vdss; summary of the method: as §3
[7] = Cmax in dog at 1 mg/kg, po and 1 mg/kg, iv; assay type: ADME, organism-based, Canis lupus familiaris; conditions: in vivo
Summary of the method: (§4)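 Dog PK: single 1.0 mg/kg dose given iv and po; oral dosing in 0.5% methocel suspension. Clearance, Vd(ss), half-life, oral bioavailability (F), Cmax (μM) and Tmax derived from the plasma profiles.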

[8] = Half life in rat at 1 mg/kg, po and 1 mg/kg, iv; assay type: ADME, organism-based; conditions: in vivo; summary of the method: as §3
Rattus norvegicus [9] = experiment: Inhibition of PCP-induced cognitive deficit in extra dimensional shift in intra/extra dimensional rat model of executive function at 3 mg/kg, po; assay type: functional, organism-based; design: dose 3 mg/kg
Summary of the method: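 Rats given subchronic PCP to impair attentional set shifting, then dosed 3 mg/kg po; all ID/ED discriminations run, with trials to criterion scored for the extra-dimensional shift; significance at p < 0.05 versus PCP and vehicle groups.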

[10] = Oral bioavailability in dog at 1 mg/kg; assay type: ADME, organism-based, Canis lupus familiaris; conditions: in vivo; summary of the method: as §4
[11] = Ratio of drug level in brain to plasma in rat at 10 mg/kg, po; assay type: ADME, organism-based; design: dose 10 mg/kg, route oral; conditions: read-out: BPR
[12] = Tmax in rhesus monkey at 1 mg/kg, po and 1 mg/kg, iv; assay type: ADME, organism-based, Macaca mulatta; conditions: in vivo
Summary of the method: (§5)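 Rhesus monkey pharmacokinetics after 1.0 mg/kg by both iv and oral routes; reported parameters are Cl, Vd(ss), T1/2, F, Cmax (μM) and Tmax.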

[13] = Clearance in rhesus monkey at 1 mg/kg, po and 1 mg/kg, iv; assay type: ADME, organism-based, Macaca mulatta; conditions: in vivo; summary of the method: as §5
Plasma [14] = experiment: Receptor occupancy at Glyt1 in rat plasma at 10 mg/kg, po; assay type: functional
[15] = Volume of distribution at steady state in dog at 1 mg/kg, po and 1 mg/kg, iv; assay type: ADME, organism-based, Canis lupus familiaris; conditions: in vivo, read-out: Vdss; summary of the method: as §4
Mus musculus = species: Mus musculus; experiment: Binding affinity to mouse P-gp
[16] = Half life in dog at 1 mg/kg, po and 1 mg/kg, iv; assay type: ADME, organism-based, Canis lupus familiaris; conditions: in vivo; summary of the method: as §4
Rhesus monkey = experiment: Receptor plasma occupancy at Glyt1 in rhesus monkey pons assessed as inhibition of [18F]MK-6577 uptake administered as iv bolus plus infusion by PET imaging; assay type: functional, Macaca mulatta
Summary of the method: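 Rhesus monkeys (~10 kg) sedated with ketamine 10 mg/kg im, induced with propofol 5 mg/kg iv, and maintained on propofol 0.4 mg/kg/min. Compound given iv as bolus plus infusion in EtOH:H2O:PEG400 (10:40:50); ~5 mCi [18F]MK-6577 injected 1 h into the infusion. Dynamic PET scans compared baseline and blockade uptake to derive an occupancy versus plasma concentration curve and plasma Occ50.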

[17] = Tmax in dog at 1 mg/kg, po and 1 mg/kg, iv; assay type: ADME, organism-based, Canis lupus familiaris; conditions: in vivo; summary of the method: as §4
Rattus norvegicus [18] = experiment: Inhibition of GlyTl in rat frontal cortex assessed as increase in extracellular glycine level at 20 mg/kg, po up to 4 hrs relative to baseline; assay type: functional; design: scale not given: the % may be the effect or the level left
Summary of the method: (§6)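 Microdialysis probe placed in rat frontal cortex; extracellular glycine sampled up to 4 h after oral dosing at 3 or 20 mg/kg; peak glycine efflux given as % of basal level, mean ± SEM.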

[19] = Oral bioavailability in rhesus monkey at 1 mg/kg; assay type: ADME, organism-based, Macaca mulatta; conditions: in vivo; summary of the method: as §5
Homo sapiens = species: Homo sapiens; experiment: Binding affinity to human P-gp
Rattus norvegicus [20] = experiment: Covalent binding in rat at 20 mg/kg, po after 6 hrs; assay type: ADME, organism-based; design: dose 20 mg/kg, route oral; conditions: in vivo; summary of the method: as §2
[21] = Clearance in rat at 1 mg/kg, po and 1 mg/kg, iv; assay type: ADME, organism-based; conditions: in vivo; summary of the method: as §3
[22] = Clearance in dog at 1 mg/kg, po and 1 mg/kg, iv; assay type: ADME, organism-based, Canis lupus familiaris; conditions: in vivo; summary of the method: as §4
[23] = Half life in rhesus monkey at 1 mg/kg, po and 1 mg/kg, iv; assay type: ADME, organism-based, Macaca mulatta; conditions: in vivo; summary of the method: as §5
[24] = Volume of distribution at steady state in rhesus monkey at 1 mg/kg, po and 1 mg/kg, iv; assay type: ADME, organism-based, Macaca mulatta; conditions: in vivo, read-out: Vdss; summary of the method: as §5
[25] = Cmax in rhesus monkey at 1 mg/kg, po and 1 mg/kg, iv; assay type: ADME, organism-based, Macaca mulatta; conditions: in vivo; summary of the method: as §5
Rattus norvegicus [26] = experiment: Inhibition of GlyTl in rat frontal cortex assessed as increase extracellular glycine level after 3 mg/kg, po up to 4 hrs relative to baseline; assay type: functional; design: scale not given: the % may be the effect or the level left; summary of the method: as §6
[27] = Tmax in rat at 1 mg/kg, po and 1 mg/kg, iv; assay type: ADME, organism-based; conditions: in vivo; summary of the method: as §3
[28] = Oral bioavailability in rat at 1 mg/kg; assay type: ADME, organism-based; conditions: in vivo; summary of the method: as §3
Cytochrome P450 2D6 = Cytochrome P450 2D6 (Homo sapiens, UniProt P10635); experiment: Inhibition of CYP2D6; assay type: ADME
Brain = experiment: Receptor occupancy at Glyt1 in rat brain at 10 mg/kg, po; assay type: functional
Cytochrome P450 3A4 = Cytochrome P450 3A4 (Homo sapiens, UniProt P08684); experiment: Inhibition of CYP3A4; assay type: ADME
Cytochrome P450 3A4, sequence (P08684 whole entry): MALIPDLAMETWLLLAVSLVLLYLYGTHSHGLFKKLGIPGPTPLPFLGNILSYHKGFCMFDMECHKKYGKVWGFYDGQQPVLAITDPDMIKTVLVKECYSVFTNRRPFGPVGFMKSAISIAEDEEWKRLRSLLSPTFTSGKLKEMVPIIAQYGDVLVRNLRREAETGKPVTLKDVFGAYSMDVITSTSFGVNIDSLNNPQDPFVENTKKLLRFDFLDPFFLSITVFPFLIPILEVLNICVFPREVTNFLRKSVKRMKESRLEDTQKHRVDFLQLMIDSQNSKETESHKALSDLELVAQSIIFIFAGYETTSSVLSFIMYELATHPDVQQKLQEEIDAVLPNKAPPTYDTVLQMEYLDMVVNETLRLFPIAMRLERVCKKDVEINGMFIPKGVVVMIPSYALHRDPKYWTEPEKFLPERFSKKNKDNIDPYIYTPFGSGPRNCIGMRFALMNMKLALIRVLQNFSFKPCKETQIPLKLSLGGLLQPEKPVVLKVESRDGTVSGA

Cytochrome P450 2C9, sequence (P11712 whole entry): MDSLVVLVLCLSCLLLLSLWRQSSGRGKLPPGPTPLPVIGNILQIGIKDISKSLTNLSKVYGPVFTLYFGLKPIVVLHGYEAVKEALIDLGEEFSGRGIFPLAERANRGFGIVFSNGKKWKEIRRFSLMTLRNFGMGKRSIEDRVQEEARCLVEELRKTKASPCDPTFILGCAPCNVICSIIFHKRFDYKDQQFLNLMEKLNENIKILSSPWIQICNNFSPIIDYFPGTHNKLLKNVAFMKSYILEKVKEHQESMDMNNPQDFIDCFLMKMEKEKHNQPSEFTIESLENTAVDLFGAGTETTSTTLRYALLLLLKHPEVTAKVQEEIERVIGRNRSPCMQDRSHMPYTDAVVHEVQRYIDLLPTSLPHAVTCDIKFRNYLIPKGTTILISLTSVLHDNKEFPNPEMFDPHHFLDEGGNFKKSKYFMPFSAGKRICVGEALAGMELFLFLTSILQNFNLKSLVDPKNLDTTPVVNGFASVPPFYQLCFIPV
Cytochrome P450 2D6, sequence (P10635 whole entry): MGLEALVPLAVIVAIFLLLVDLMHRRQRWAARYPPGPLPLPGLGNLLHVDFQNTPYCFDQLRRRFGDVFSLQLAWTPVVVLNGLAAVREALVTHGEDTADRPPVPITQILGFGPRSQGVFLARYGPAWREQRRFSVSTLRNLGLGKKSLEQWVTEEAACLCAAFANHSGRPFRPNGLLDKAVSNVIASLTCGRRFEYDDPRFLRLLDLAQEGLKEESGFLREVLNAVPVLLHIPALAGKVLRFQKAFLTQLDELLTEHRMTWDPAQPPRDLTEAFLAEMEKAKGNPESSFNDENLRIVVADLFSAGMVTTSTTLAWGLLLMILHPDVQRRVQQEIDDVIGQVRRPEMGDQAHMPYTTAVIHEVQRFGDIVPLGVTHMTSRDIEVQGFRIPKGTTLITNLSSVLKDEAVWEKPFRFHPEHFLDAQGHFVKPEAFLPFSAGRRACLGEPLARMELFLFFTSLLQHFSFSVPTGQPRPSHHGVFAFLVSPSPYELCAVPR

metabolised at 0.25 h, 1 µM [1]: 53% | metabolised at 0.25 h, 1 µM [2]: 55% | IC50 [3]: 36.9 nM
SMILES: CCCS(=O)(=O)[C@H]1CC[C@](CNC(=O)c2ccc(Cl)cc2Cl)(CC2CC2)CC1

IC50 [3]: 3000 nM | IC50 (Cytochrome P450 2C9): 10 nM
SMILES: O=C(NC[C@]1(CC2CC2)CC[C@@H](S(=O)(=O)c2cnn[nH]2)CC1)c1ccc(Cl)cc1Cl

IC50 [3]: 1320 nM
SMILES: CCS(=O)(=O)[C@H]1CC[C@@](CNC(=O)c2ccc(Cl)cc2Cl)(CC2CC2)CC1

IC50 [3]: 3330 nM
SMILES: CS(=O)(=O)[C@H]1CC[C@](CNC(=O)c2ccc(Cl)cc2Cl)(CC2CC2)CC1

metabolised at 0.25 h, 1 µM [1]: 41% | metabolised at 0.25 h, 1 µM [2]: 40% | IC50 [3]: 7.3 nM
SMILES: Cc1cc(S(=O)(=O)[C@H]2CC[C@](CNC(=O)c3ccc(Cl)cc3Cl)(CC3CC3)CC2)no1

metabolised at 0.25 h, 1 µM [1]: 51% | metabolised at 0.25 h, 1 µM [2]: 35% | IC50 [3]: 8.6 nM
SMILES: Cc1cc(S(=O)(=O)[C@H]2CC[C@@](CNC(=O)c3ccc(Cl)cc3Cl)(CC3CC3)CC2)no1

PB (Liver): 153 pmolequiv/mg | Activity (Plasma [4]): 214 pmolequiv/mg | IC50 [3]: 26 nM
SMILES: CCS(=O)(=O)N1CCC(CNC(=O)c2ccc(Cl)cc2Cl)(CC2CC2)CC1

metabolised at 0.25 h, 1 µM [1]: 40% | metabolised at 0.25 h, 1 µM [2]: 35% | IC50 [3]: 29 nM
SMILES: Cc1ccc(S(=O)(=O)[C@H]2CC[C@@](CNC(=O)c3ccc(Cl)cc3Cl)(CC3CC3)CC2)nn1

Cmax [5]: 140 nM | Vd [6]: 4.1 L/kg | metabolised at 0.25 h, 1 µM [1]: 40% | Cmax [7]: 1390 nM | half-life [8]: 2.4 h | metabolised at 0.25 h, 1 µM [2]: 35% | bioavailability [10]: 48% | Kp [11]: 2.3 | Tmax [12]: 2.7 h | clearance [13]: 24 mL/min/kg | Vd [15]: 3.1 L/kg | Activity (Mus musculus): inactive | half-life [16]: 10 h | Tmax [17]: 1 h | bioavailability [19]: 2% | Activity (Homo sapiens): inactive | PB (Rattus norvegicus [20]): < 25 pmolequiv/mg | clearance [21]: 36 mL/min/kg | clearance [22]: 4.9 mL/min/kg | half-life [23]: 1.5 h | Vd [24]: 2.3 L/kg | Cmax [25]: 40 nM | IC50 [3]: 29 nM | Tmax [27]: 0.8 h | bioavailability [28]: 65%
SMILES: O=C(NC[C@]1(CC2CC2)CC[C@H](S(=O)(=O)CC2CC2)CC1)c1ccc(Cl)cc1Cl
inhibition (Rattus norvegicus [9]): Active | Occ50 (Plasma [14]): 0.35 µM | Occ50 (Rhesus monkey): 120 nM | Activity (Rattus norvegicus [18]): 184% | Activity (Rattus norvegicus [26]): 151%

IC50 [3]: 132 nM
SMILES: CCS(=O)(=O)[C@H]1CC[C@](CNC(=O)c2ccc(Cl)cc2Cl)(CC2CC2)CC1

IC50 [3]: 629 nM
SMILES: O=C(NC[C@]1(CC2CC2)CC[C@H](S(=O)(=O)CC2CCC2)CC1)c1ccc(Cl)cc1Cl

IC50 [3]: 3000 nM | inhibition (INH) (Cytochrome P450 2C9): Active
SMILES: O=C(NC[C@]1(CC2CC2)CC[C@H](S(=O)(=O)c2c[nH]nn2)CC1)c1ccc(Cl)cc1Cl

IC50 [3]: 1630 nM
SMILES: CCCS(=O)(=O)[C@H]1CC[C@@](CNC(=O)c2ccc(Cl)cc2Cl)(CC2CC2)CC1

IC50 (Cytochrome P450 2D6): > 10000 nM | Kp [11]: 0.16 | IC50 (Cytochrome P450 3A4): > 10000 nM | IC50 (Cytochrome P450 2C9): > 10000 nM
SMILES: Cn1cc(S(=O)(=O)[C@H]2CC[C@](CNC(=O)c3ccc(Cl)cc3Cl)(CC3CC3)CC2)nn1
Occ50 (Brain): 0.2 µM | Occ50 (Plasma [14]): 1.2 µM

Kp [11]: 0.1
SMILES: Cn1cc(S(=O)(=O)[C@H]2CC[C@@](CNC(=O)c3ccc(Cl)cc3Cl)(CC3CC3)CC2)nn1

IC50 [3]: 3330 nM
SMILES: Cc1nnc(S(=O)(=O)[C@H]2CC[C@@](CNC(=O)c3ccc(Cl)cc3Cl)(CC3CC3)CC2)s1
